The values that follow come from ChEMBL document CHEMBL1144824, “Oximes: metabolic activation and structure-allergenic activity relationships” (J Med Chem, 2008).

Data set [1] can be described thus: Dermal toxicity in CBA/Ca mouse assessed as skin sensitization stimulation index by measuring increase in [3H]thymidine incorporation at 10% w/v administered on ear dorsum by local lymph node assay relative to control. Also noted: species or system Skin of body. As to conditions: in vivo, topical_or_ocular. The procedure, abridged: (§1)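 Female CBA/Ca mice, 8 weeks, n = 3 or 4 per group, 25 µL of test compound in vehicle per OECD 429 LLNA; vehicle-only controls. Day 5: 250 µL PBS with 20 µCi [3H]thymidine i.v. After 5 h, draining auricular nodes were pooled per group, cells suspended and counted by β-scintillation. SI = mean dpm/node of test group over control; SI above 3 counted positive.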
(Uptake of a labelled nucleoside into DNA is a usual measure of proliferation.)

Data set [2] relates to Mus musculus. Briefly: Dermal toxicity in CBA/Ca mouse assessed as skin sensitization stimulation index by measuring increase in [3H]thymidine incorporation at 5% w/v administered on ear dorsum by local lymph node assay relative to control. In kind it is organism-based, Skin of body. Conditions: in vivo, topical_or_ocular. In outline:
as §1

Data set [3] relates to Mus musculus. Briefly: Dermal toxicity in CBA/Ca mouse assessed as skin sensitization stimulation index by measuring increase in [3H]thymidine incorporation at 0.1% w/v administered on ear dorsum by local lymph node assay relative to control. In kind it is organism-based, Skin of body. As to conditions: in vivo, topical_or_ocular. The procedure, abridged: as §1
The species named for data set [4] is Mus musculus. Briefly: Dermal toxicity in CBA/Ca mouse assessed as drug level inducing 3 times increase in skin sensitization stimulation index by measuring [3H]thymidine incorporation relative to control. Format: organism-based. Conditions: in vivo. In outline: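 Local lymph node assay per OECD Guideline 429 in female CBA/Ca mice, 8 weeks old, groups of 3 or 4. Each mouse got 25 µL of test compound in vehicle; controls got vehicle alone. Five days after first treatment, mice were dosed i.v. with 20 µCi [3H]thymidine in PBS. Auricular lymph nodes were pooled per group 5 h later and counted by β-scintillation. Value is the concentration giving SI (test/control) of 3.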

The test system of data set [5] is Mus musculus. Briefly: Dermal toxicity in CBA/Ca mouse assessed as skin sensitization stimulation index by measuring increase in [3H]thymidine incorporation at 20% w/v administered on ear dorsum by local lymph node assay relative to control. Format: organism-based, Skin of body. As to conditions: in vivo, topical_or_ocular. The procedure, abridged: as §1
For data set [6], the system named is Mus musculus. Briefly: Dermal toxicity in CBA/Ca mouse assessed as skin sensitization stimulation index by measuring increase in [3H]thymidine incorporation at 1% w/v administered on ear dorsum by local lymph node assay relative to control. As to conditions: in vivo, topical_or_ocular. In kind it is organism-based, Skin of body. The procedure, abridged:
as §1

In the case of `CC1=CCCC/C1=N\O`, the Activity in data set [1] came out at 7.91; with Mus musculus [2], 5.03; in the data set on Mus musculus [3], 1; in the data set listed under Mus musculus [4] it was 160 mM; with Mus musculus [5], 11.3; in the data set with Mus musculus [6], 2.36.

Take `ON=C1CCCCC1` [CYCLOHEXANONE OXIME]: the Activity is 1.17 in data set [1]; 0.77 in the data set with Mus musculus [2]; 0.96 in the data set with Mus musculus [3]; over 1800 mM in the data set listed under Mus musculus [4]; 0.84 in the data set with Mus musculus [5]; 0.9 in the data set on Mus musculus [6].

Consider `O/N=C\c1ccccc1`, for which the Activity in data set [1] was 2.33; with Mus musculus [2] it was 1.55; in the data set with Mus musculus [3], 1.75; in the data set listed under Mus musculus [4], over 1700 mM; with Mus musculus [5] it was 2.56; in the data set with Mus musculus [6] it was 1.8.

For `O/N=C1/C=CCCC1`, the Activity in the data set with Mus musculus [2] stood at 7.6; in the data set on Mus musculus [3], 1.54; in the data set listed under Mus musculus [4] it was 55 mM; in the data set on Mus musculus [6] it was 4.1.

As for `C/C=C/C(CC)=N/O`, the Activity in data set [1] was 3.34; in the data set on Mus musculus [2], 1.69; in the data set on Mus musculus [3], 0.99; in the data set listed under Mus musculus [4], 790 mM; in the data set on Mus musculus [5], 6.62; with Mus musculus [6], 0.99.

`CC1=C(C)/C(=N/O)CCC1`: the Activity was 1.16 in data set [1]; 1.43 in the data set with Mus musculus [2]; 1.1 with Mus musculus [3]; over 1400 mM in the data set listed under Mus musculus [4]; 1.3 in the data set with Mus musculus [5]; 1.24 in the data set on Mus musculus [6].

Regarding `CC1=C/C(=N/O)CCC1`, the Activity is 5.34 in data set [1]; 5.06 with Mus musculus [2]; 0.76 in the data set on Mus musculus [3]; 180 mM in the data set filed under Mus musculus [4]; 7.3 with Mus musculus [5]; 2.1 in the data set on Mus musculus [6].
